In ChEMBL document CHEMBL5058577, “EUbOPEN Chemogenomics Library 2 (Multiplex)” (2022):

Test system: Fibroblast
Assay: Multiplex assay against human fibroblast
Type: toxicity, cell-based
Summary of the method: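 Imaging took place on a CQ1 microscope at 37°C and 5% CO2 once compound had been added to live cells stained at seeding with Hoechst33342, BioTracker Green Microtubule Cytoskeleton Dye, MitoTracker Red and Annexin V Alexa Fluor 680. CellPathfinder machine-learning gating classed cells as Hoechst high-intensity objects or normal cells, classed normal cells as having healthy, pyknosed or fragmented nuclei, and classed pyknosed cells as mitotic or apoptotic. Tubulin, mitochondrial-mass and membrane-permeability phenotypes are per cents of the healthy-nucleus cells.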

[1] = 12 h, 1 µM, compound concentration 1 uM, replicate 1
[2] = 12 h, 1 µM, compound concentration 1 uM, replicate 2
[3] = 12 h, 10 µM, compound concentration 10 uM, replicate 1
[4] = 12 h, 10 µM, compound concentration 10 uM, replicate 2
[5] = 24 h, 1 µM, compound concentration 1 uM, replicate 1
[6] = 24 h, 1 µM, compound concentration 1 uM, replicate 2
[7] = 24 h, 10 µM, compound concentration 10 uM, replicate 1
[8] = 24 h, 10 µM, compound concentration 10 uM, replicate 2
[9] = 48 h, 1 µM, compound concentration 1 uM, replicate 1
[10] = 48 h, 1 µM, compound concentration 1 uM, replicate 2
[11] = 48 h, 10 µM, compound concentration 10 uM, replicate 1
[12] = 48 h, 10 µM, compound concentration 10 uM, replicate 2

NCCc1cn(S(=O)(=O)c2c(Cl)nc3sccn23)c2ccccc12.O=C(O)C(=O)O
Population Apoptotic (%) [1]: 45% | Population Fragmented Nuclei (%) [1]: 20% | Population Healthy Nuclei (%) [1]: 65% | Population Hoechst High Intensity Objects (%) [1]: 4% | Population Membrane Permeable-Phenotype (%) [1]: 0% | Population Mitochondria Different-Phenotype (%) [1]: 5% | Population Mitotic Cells (%) [1]: 55% | Population Normal (%) [1]: 95% | Population Pyknosed Nuclei (%) [1]: 14% | Population Tubulin-Different-Phenotype (%) [1]: 40% | Total Cell Count [1]: 146 | Population Fragmented Nuclei (%) [2]: 34% | Population Healthy Nuclei (%) [2]: 37% | Population Hoechst High Intensity Objects (%) [2]: 3% | Population Membrane Permeable-Phenotype (%) [2]: 13% | Population Mitochondria Different-Phenotype (%) [2]: 8% | Population Mitotic Cells (%) [2]: 54% | Population Normal (%) [2]: 96% | Population Pyknosed Nuclei (%) [2]: 28% | Population Tubulin-Different-Phenotype (%) [2]: 62% | Total Cell Count [2]: 170 | Population Apoptotic (%) [3]: 78% | Population Fragmented Nuclei (%) [3]: 20% | Population Healthy Nuclei (%) [3]: 56% | Population Hoechst High Intensity Objects (%) [3]: 6% | Population Membrane Permeable-Phenotype (%) [3]: 0% | Population Mitochondria Different-Phenotype (%) [3]: 40% | Population Mitotic Cells (%) [3]: 21% | Population Normal (%) [3]: 93% | Population Pyknosed Nuclei (%) [3]: 22% | Population Tubulin-Different-Phenotype (%) [3]: 90% | Total Cell Count [3]: 177 | Population Apoptotic (%) [4]: 57% | Population Fragmented Nuclei (%) [4]: 24% | Population Healthy Nuclei (%) [4]: 44% | Population Membrane Permeable-Phenotype (%) [4]: 5% | Population Mitochondria Different-Phenotype (%) [4]: 34% | Population Mitotic Cells (%) [4]: 42% | Population Pyknosed Nuclei (%) [4]: 30% | Population Tubulin-Different-Phenotype (%) [4]: 89% | Total Cell Count [4]: 219 | Population Apoptotic (%) [5]: 50% | Population Fragmented Nuclei (%) [5]: 21% | Population Healthy Nuclei (%) [5]: 64% | Population Hoechst High Intensity Objects (%) [5]: 3% | Population Membrane Permeable-Phenotype (%) [5]: 0% | Population Mitochondria Different-Phenotype (%) [5]: 13% | Population Mitotic Cells (%) [5]: 50% | Population Normal (%) [5]: 96% | Population Pyknosed Nuclei (%) [5]: 13% | Population Tubulin-Different-Phenotype (%) [5]: 42% | Total Cell Count [5]: 156 | Population Apoptotic (%) [6]: 46% | Population Fragmented Nuclei (%) [6]: 35% | Population Healthy Nuclei (%) [6]: 44% | Population Hoechst High Intensity Objects (%) [6]: 4% | Population Membrane Permeable-Phenotype (%) [6]: 18% | Population Mitochondria Different-Phenotype (%) [6]: 11% | Population Mitotic Cells (%) [6]: 53% | Population Normal (%) [6]: 95% | Population Pyknosed Nuclei (%) [6]: 20% | Population Tubulin-Different-Phenotype (%) [6]: 70% | Total Cell Count [6]: 166 | Population Apoptotic (%) [7]: 77% | Population Fragmented Nuclei (%) [7]: 22% | Population Healthy Nuclei (%) [7]: 62% | Population Hoechst High Intensity Objects (%) [7]: 3% | Population Membrane Permeable-Phenotype (%) [7]: 0% | Population Mitochondria Different-Phenotype (%) [7]: 58% | Population Mitotic Cells (%) [7]: 22% | Population Normal (%) [7]: 96% | Population Pyknosed Nuclei (%) [7]: 14% | Population Tubulin-Different-Phenotype (%) [7]: 89% | Total Cell Count [7]: 193 | Population Apoptotic (%) [8]: 72% | Population Fragmented Nuclei (%) [8]: 30% | Population Healthy Nuclei (%) [8]: 51% | Population Hoechst High Intensity Objects (%) [8]: 7% | Population Membrane Permeable-Phenotype (%) [8]: 5% | Population Mitochondria Different-Phenotype (%) [8]: 32% | Population Mitotic Cells (%) [8]: 27% | Population Normal (%) [8]: 92% | Population Pyknosed Nuclei (%) [8]: 18% | Population Tubulin-Different-Phenotype (%) [8]: 81% | Total Cell Count [8]: 237 | Population Apoptotic (%) [9]: 50% | Population Fragmented Nuclei (%) [9]: 27% | Population Healthy Nuclei (%) [9]: 63% | Population Hoechst High Intensity Objects (%) [9]: 4% | Population Membrane Permeable-Phenotype (%) [9]: 2% | Population Mitochondria Different-Phenotype (%) [9]: 3% | Population Mitotic Cells (%) [9]: 50% | Population Normal (%) [9]: 95% | Population Pyknosed Nuclei (%) [9]: 9% | Population Tubulin-Different-Phenotype (%) [9]: 46% | Total Cell Count [9]: 177 | Population Apoptotic (%) [10]: 54% | Population Fragmented Nuclei (%) [10]: 38% | Population Healthy Nuclei (%) [10]: 47% | Population Hoechst High Intensity Objects (%) [10]: 6% | Population Membrane Permeable-Phenotype (%) [10]: 9% | Population Mitochondria Different-Phenotype (%) [10]: 17% | Population Mitotic Cells (%) [10]: 45% | Population Normal (%) [10]: 93% | Population Pyknosed Nuclei (%) [10]: 14% | Population Tubulin-Different-Phenotype (%) [10]: 58% | Total Cell Count [10]: 166 | Population Apoptotic (%) [11]: 85% | Population Fragmented Nuclei (%) [11]: 22% | Population Healthy Nuclei (%) [11]: 65% | Population Hoechst High Intensity Objects (%) [11]: 7% | Population Membrane Permeable-Phenotype (%) [11]: 0% | Population Mitochondria Different-Phenotype (%) [11]: 43% | Population Mitotic Cells (%) [11]: 14% | Population Normal (%) [11]: 92% | Population Pyknosed Nuclei (%) [11]: 12% | Population Tubulin-Different-Phenotype (%) [11]: 92% | Total Cell Count [11]: 189 | Population Apoptotic (%) [12]: 75% | Population Fragmented Nuclei (%) [12]: 31% | Population Healthy Nuclei (%) [12]: 59% | Population Hoechst High Intensity Objects (%) [12]: 3% | Population Membrane Permeable-Phenotype (%) [12]: 3% | Population Mitochondria Different-Phenotype (%) [12]: 24% | Population Mitotic Cells (%) [12]: 25% | Population Normal (%) [12]: 96% | Population Pyknosed Nuclei (%) [12]: 8% | Population Tubulin-Different-Phenotype (%) [12]: 74% | Total Cell Count [12]: 241
